Screens deposited in PubChem by several laboratories.
14-3-3 Bad PPI: inhibitors of 14-3-3 zeta/Bad binding, primary screen, biochemical, TR-FRET, bovine 14-3-3 zeta | 14-3-3 protein zeta/delta (Bos taurus), P63103 | TR-FRET 14-3-3zeta/Dy647-pBad peptide displacement, 1 h | inhibition, % at 21.7 µM | actives 0.71% (n = 220,000) | AID 781, 2007;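 active means inhibition above about 70%, limit read from the data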;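 further: 0% = full 14-3-3 plus peptide FRET controls and 100% = background without 14-3-3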
eIF4E 4G PPI: eIF4E–eIF4G protein interaction inhibitors, primary screen, biochemical, uHTS, TR-FRET, eIF4GI fragment; TR-FRET eIF4E-eIF4GI(517-606) binding, 2 h; inhibition, % at 21.7 µM; actives 0.37% (n = 220,000);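 further: 0% = full FRET control wells and 100% = background wells lacking eIF4GI fragment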
WT yeast gro inh: growth inhibition of WT strain, primary screen, mitochondrial fusion inhibitor project, WT and mutant strains, chemical genetic. AID 1362, 2008. inhibition, % at 10 µM. actives 2.1% (n = 190,000). mitochondrial fusion phenotypic screen; in the data active means inhibition above about 58%; tested in S. cerevisiae
NCF1 inh: p47phox/p22phox peptide binding inhibitors, primary screen, biochemical, uHTS, NADPH oxidase regulatory subunit. Neutrophil cytosol factor 1 (Homo sapiens), P14598. fluorescence polarization, 2 h. inhibition, % at 24.7 µM. actives 0.53% (n = 220,000). AID 1274, 2008;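 further: 0% = p47phox with labelled peptide and 100% = labelled peptide alone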
Target sequence (P14598 whole entry, looked up): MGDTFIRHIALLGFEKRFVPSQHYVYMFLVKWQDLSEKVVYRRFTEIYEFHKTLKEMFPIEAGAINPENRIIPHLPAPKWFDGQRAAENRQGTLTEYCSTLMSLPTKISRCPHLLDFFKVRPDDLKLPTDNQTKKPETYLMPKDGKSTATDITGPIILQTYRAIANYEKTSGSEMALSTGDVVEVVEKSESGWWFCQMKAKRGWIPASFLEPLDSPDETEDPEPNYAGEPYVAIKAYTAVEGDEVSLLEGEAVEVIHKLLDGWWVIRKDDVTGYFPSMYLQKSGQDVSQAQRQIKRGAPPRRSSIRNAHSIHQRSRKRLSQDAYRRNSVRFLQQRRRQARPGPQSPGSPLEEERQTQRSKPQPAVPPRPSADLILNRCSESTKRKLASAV
RBBP9 inh: human RBBP9 inhibitors, primary screen, biochemical, fluorescence polarization, FP-Rh probe, HTS | recombinant RBBP9 | inhibition, % at 7.94 µM | actives 0.2% (n = 220,000) | AID 1515, 2009;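 active means inhibition above the campaign mean of all tested compounds plus 3 SD, cut at about 14% in these data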;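 further: plate controls were DMSO wells with RBBP9 for no effect and wells lacking RBBP9 protein for full effect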
Target sequence (O75884 whole entry, looked up): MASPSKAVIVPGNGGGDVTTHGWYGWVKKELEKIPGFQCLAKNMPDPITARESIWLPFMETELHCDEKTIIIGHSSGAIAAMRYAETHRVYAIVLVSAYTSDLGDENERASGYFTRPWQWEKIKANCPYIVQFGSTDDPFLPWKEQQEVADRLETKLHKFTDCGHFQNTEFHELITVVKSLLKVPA
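System: RBBP9 protein / Quantity: 2.5 µM RBBP9 dispensing solution, before mixing / Also added: Serine-hydrolase probe FP-Rh, 375 nM pre-mixing / Dosing: 7.94 µM single dose, 0.794% DMSO / Timing: enzyme-compound preincubation 30 min, then probe labeling 45 min, 25 °C / Signal: FP readout at 525/598 nm / Controls: DMSO-treated enzyme wells and wells lacking RBBP9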
EBV gp42 inh: Epstein-Barr virus gp42 inhibitors, primary screen, biochemical, uHTS, fluorescence polarization | Glycoprotein 42 (Epstein-Barr virus (strain AG876)), Q1HVG2 | Fluorescence polarization binding assay, mP read-out | inhibition, % (tested at 21.74 µM) | actives 0.42% (n = 220,000) | AID 1085, 2008; in the data active means inhibition above about 50%
The depositor's hits bear a star; x = no result given; [ ] = dose if it differs, or a comment. Compounds with a hit are over-represented: about 3.7% of the library has one in this group of screens.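 How the source made its calls, unless noted: active means inhibition above about 30% (limit read from the data); inactive means the rest.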

SMILES	14-3-3 Bad PPI	eIF4E 4G PPI	WT yeast gro inh	NCF1 inh	RBBP9 inh	EBV gp42 inh
O=C(NC1CC1)C1=C[C@@H](C2CCCCC2)C[C@@H](OCc2ccc(CO)cc2)O1	-0.3	0.0	-25.0	x	-7.1	-3.5
CCCC1=C(C(=O)OCC)C(c2cccs2)n2ncnc2N1 (stereo not drawn)	8.7	2.7	x	-2.4	-10.7	-28.6
Cn1cccc1/C=C1\SC(=Nc2ccccc2)NC1=O	-1.5	-3.0	x	-9.1	8.7	-6.6
CCOC(=O)c1c(NC(=O)c2ccco2)sc2c1CCCCC2	-5.5	-5.7	8.6	-12.6	2.5	-9.4
CCCC1(CCC)NC(=O)NC1=O	4.2	10.9	0.4	4.2	-6.0	-20.5
Cc1ccc(C)c(NC(=S)N(Cc2cccc(Br)c2)CC2CCC(C(=O)O)CC2)c1 (stereo not drawn)	-16.7	-1.3	-0.1	-16.1	-11.1	-7.1
CCc1cc2c(=O)n(CCC(C)C)c(=S)[nH]c2s1	-9.5	-4.1	31.3	-6.1	-9.8	-15.0
c1csc(C(c2nnnn2C2CCCC2)N2CCCC3(CCCCC3)C2)c1 (stereo not drawn)	-6.4	-4.0	70.5*	-26.1	-4.6	-14.8
CCNC(=O)C(C)Sc1ccc(Cl)cc1 (stereo not drawn)	9.9	-1.6	-3.5	-1.9	-2.6	-10.5
O=C(/C=C/c1ccncc1)c1ccc(NC(=O)c2ccccc2F)cc1	68.1	10.2	-4.7	30.0*	-18.9	-59.8
CCOC(=O)C1=C(Nc2ccccc2)CC(C)(O)C(C(=O)OCC)C1c1ccc(Cl)cc1 (stereo not drawn)	-0.4	-0.4	71.0*	-13.8	-2.6	-5.1
CCN(CC1COc2ccccc2O1)C(=S)NC1CC2CCC1C2 (stereo not drawn)	-7.8	0.5	67.2*	-10.9	9.6	-5.9
Cc1cc(-c2nc3c4c5c(sc4[nH]c(=O)n3n2)CCC5)c(C)o1	49.4	15.4	2.5	-35.5	-5.3	60.0*
COc1ccc(NC(=O)c2ccc(Cl)nc2)cc1S(=O)(=O)N1CCCCC1	91.1*	-3.4	12.3	-9.4	-5.2	-7.2
Cc1ccc(Sc2ccc(NC(=O)CCl)cc2)cc1C	16.9	4.7	66.4*	-14.1	-11.0	7.3
Nc1nc(COc2ccccc2C=O)nc(Nc2ccccc2)n1	9.1	96.7*	x	-2.6	-13.8	1.3
Cc1cccc(S(=O)(=O)C(C#N)c2nc3ccccc3nc2N2CCCC2)c1 (stereo not drawn)	29.9	2.6	4.7	-19.3	0.2	91.6*
COc1ccc(CCNc2ccncn2)cc1	72.4*	-1.0	1.9	-4.3	5.4	-19.8
O=C1CCCN1CCCNC(=S)Nc1ccccc1Cl	-4.1	-2.2	-6.5	5.5	-10.4	-22.0
Cc1cc(NCCC(C)C)n2nc(C)c(-c3ccccc3)c2n1	3.0	1.0	71.7*	-10.2	-9.1	-3.0
CCOc1ccccc1NC(=S)NCCc1ccc(F)cc1	-20.2	-1.4	62.0*	-9.3	-7.4	-15.1
O=C(c1cccn2c(=O)c3cc(Cl)ccc3nc12)N1CCN(Cc2ccc3c(c2)OCO3)CC1	5.0	46.1*[fluorescence artefact?]	x	1.6	-3.2	2.5
Cc1cccc(N2C(=O)c3cccc4c(N(C)CCO)ccc(c34)C2=O)c1	-6.8	0.2	20.1	-31.6	3.4	157.4*
S=c1[nH]nc(-c2cc3ccccc3o2)n1Cc1ccccc1	-7.3	0.9	65.4*	-12.9	-4.9	-16.5
COc1cc2c(cc1NC(=O)C(C)OC(=O)c1ccc(S(=O)(=O)Nc3ccccc3Cl)cc1)oc1ccccc12 (stereo not drawn)	5.5	-3.9	14.2	-1.8	-1.2	-17.6
SMILES	14-3-3 Bad PPI	eIF4E 4G PPI	WT yeast gro inh	NCF1 inh	RBBP9 inh	EBV gp42 inh
COC(=O)Cn1cc(/C=N/NC(=O)COc2cccc3cccnc23)c2ccccc21	45.5	11.5	-16.5	26.6	-4.6	-11.7
COCCn1nnnc1C(c1ccccc1)N1CCN(C)CC1 (stereo not drawn)	72.4*	-6.0	16.2	-5.4	-2.4	-0.7
Cn1c(=NC(=O)COc2ccccc2)sc2cccc(F)c21	11.0	-5.1	x	1.1	-3.6	-8.5
CC(=O)Nc1ccc2c3c(cccc13)C(=O)N(c1ccccc1)C2=O	17.8	-0.2	17.6	-0.1	-5.5	-15.6
COc1ccc(N(CC(=O)Nc2ccccc2C(N)=O)S(=O)(=O)c2ccc(C)c([N+](=O)[O-])c2)cc1	0.4	-1.2	-4.0	-17.2	-2.3	-7.2
Cc1cc(N2CCCC2)c(F)cc1/C=C\[N+](=O)[O-]	-1.0	1.1	23.4	78.5*	2.2	-66.8
CCOC(=O)c1sc(NC(=O)CSC(=S)N2CCN(C)CC2)nc1C	-4.3	5.1	x	-15.3	-2.2	0.1
COc1ccc(/C=N/N=C2/NC(=O)CC(C(=O)O)S2)cc1 (stereo not drawn)	-1.0	-1.2	-9.8	-4.5	-5.2	-0.3
O=C(O)c1cccc(NC(=O)C2CC(=O)N(Cc3ccccc3)C2)c1 (stereo not drawn)	76.5*	-5.2	11.3	6.4	-0.8	-8.3
CCOC(=O)c1c(-c2ccc(C)cc2)csc1NC(=O)C1CCCO1 (stereo not drawn)	-11.0	17.5	58.1*	-3.5	-3.1	5.8
CSc1ccc(/C=N/Nc2cccc(C(=O)O)c2)cc1	85.4*	34.5*	-6.1	-31.9	-7.1	19.2
Cc1ccc(/C=[N+](\[O-])c2ccc(N(C)C)cc2)c2nsnc12	-20.5	3.1	77.2*	5.2	8.4	-2.8
O=C(O)CCCNc1cc(N2CCC3(CC2)OCCO3)c2noc3c2c1C(=O)c1ccccc1-3	-12.9	18.9	18.7	28.9	6.2	12.6
C(=N\N(Cc1ccccc1)c1ccccc1)/c1ccco1	-5.4	-1.3	16.7	-15.6	-5.5	-11.1
O=[N+]([O-])c1ccc(S(=O)(=O)N2CCN(Cc3c[nH]c4ccccc34)CC2)cc1	78.7*	-1.2	8.8	-0.6	-1.8	-11.0
O=C(COC(=O)c1ccc(Cl)nc1)Nc1ncc(Cl)cc1Cl	1.1	4.7	-15.3	-2.1	6.9	-4.0
COc1cc(/C=N/c2oc(-c3ccccc3)cc2C#N)ccc1O	x	x	18.4	-41.6	5.3	57.3*
Cc1ccc(C2NC(=O)CCC2[N+](=O)[O-])cc1 (stereo not drawn)	-12.8	0.6	-6.8	11.7	-3.8	-0.8
CC1C(c2ccccc2)N(C)C(c2ccccc2)CC1(O)c1ccccc1 (stereo not drawn)	-1.2	11.8	58.5*	0.7	-9.6	-20.1
COc1ccc(Nc2nc(-c3ccccc3)c3ccccc3n2)cc1	-1.6	3.5	64.0*	-1.0	0.8	-7.6
CCc1nnc(NC(=O)c2ccncc2)s1	-10.7	-3.6	-7.0	0.8	-4.9	-19.7
